Values after ≈ are worked out from the molar mass of the structure shown.
Legend:
Format in all cases: functional
Fusarium solani [1] = experiment: Antifungal activity against Fusarium solani assessed as zone of inhibition at 100 ug/ml after 48 hrs by disc diffusion method; conditions: read-out: DIZ
Summary of the method: (§1)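 Fungi were grown on potato dextrose agar at 25 °C for 3 days, and spore suspensions were adjusted to 10⁶ spores/ml. In the disc diffusion test, inoculated plates received 6 mm paper discs moistened with compound in DMSO at 100 or 200 per disc. Plates were incubated at 37 °C, and inhibition zone diameter was read at 48 h. Ketoconazole was the standard.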

Fusarium solani [2] = experiment: Antifungal activity against Fusarium solani assessed as zone of inhibition at 200 ug/ml after 48 hrs by disc diffusion method; conditions: read-out: DIZ; summary of the method: as §1
Curvularia lunata [3] = experiment: Antifungal activity against Curvularia lunata assessed as zone of inhibition at 100 ug/ml after 48 hrs by disc diffusion method; conditions: read-out: DIZ; summary of the method: as §1
Curvularia lunata [4] = experiment: Antifungal activity against Curvularia lunata assessed as zone of inhibition at 200 ug/ml after 48 hrs by disc diffusion method; conditions: read-out: DIZ; summary of the method: as §1
Aspergillus niger [5] = experiment: Antifungal activity against Aspergillus niger assessed as zone of inhibition at 100 ug/ml after 48 hrs by disc diffusion method; conditions: read-out: DIZ; summary of the method: as §1
Aspergillus niger [6] = experiment: Antifungal activity against Aspergillus niger assessed as zone of inhibition at 200 ug/ml after 48 hrs by disc diffusion method; conditions: read-out: DIZ; summary of the method: as §1
Fusarium solani [7] = experiment: Antifungal activity against Fusarium solani after 48 hrs by microdilution method
Summary of the method: (§2)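 MIC by microdilution susceptibility testing in tubes. Incubation was at 36 °C for 24 h (bacteria) or 48 h (fungi). MIC was recorded as the lowest compound concentration giving no turbidity, i.e. no visible growth. Chloramphenicol was the antibacterial reference and ketoconazole the antifungal standard.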

Curvularia lunata [8] = experiment: Antifungal activity against Curvularia lunata after 48 hrs by microdilution method; summary of the method: as §2
Aspergillus niger [9] = experiment: Antifungal activity against Aspergillus niger after 48 hrs by microdilution method; summary of the method: as §2
Staphylococcus aureus [10] = experiment: Antibacterial activity against Staphylococcus aureus assessed as zone of inhibition at 100 ug/ml after 24 hrs by disc diffusion method; conditions: read-out: DIZ
Summary of the method: (§3)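 Agar disc diffusion on nutrient agar plates pre-inoculated separately with each bacterium. Sterile 6 mm paper discs were moistened with compound solution in DMSO at 100 or 200 per disc and placed on the plates. Plates were incubated at 37 °C, and growth-inhibition zone diameter was measured after 24 h. Chloramphenicol served as the reference drug.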

Staphylococcus aureus [11] = experiment: Antibacterial activity against Staphylococcus aureus assessed as zone of inhibition at 200 ug/ml after 24 hrs by disc diffusion method; conditions: read-out: DIZ; summary of the method: as §3
Bacillus subtilis [12] = experiment: Antibacterial activity against Bacillus subtilis assessed as zone of inhibition at 100 ug/ml after 24 hrs by disc diffusion method; conditions: read-out: DIZ; summary of the method: as §3
Bacillus subtilis [13] = experiment: Antibacterial activity against Bacillus subtilis assessed as zone of inhibition at 200 ug/ml after 24 hrs by disc diffusion method; conditions: read-out: DIZ; summary of the method: as §3
Escherichia coli [14] = experiment: Antibacterial activity against Escherichia coli assessed as zone of inhibition at 100 ug/ml after 24 hrs by disc diffusion method; conditions: read-out: DIZ; summary of the method: as §3
Escherichia coli [15] = experiment: Antibacterial activity against Escherichia coli assessed as zone of inhibition at 200 ug/ml after 24 hrs by disc diffusion method; conditions: read-out: DIZ; summary of the method: as §3
Klebsiella pneumoniae [16] = experiment: Antibacterial activity against Klebsiella pneumoniae assessed as zone of inhibition at 100 ug/ml after 24 hrs by disc diffusion method; conditions: read-out: DIZ; summary of the method: as §3
Klebsiella pneumoniae [17] = experiment: Antibacterial activity against Klebsiella pneumoniae assessed as zone of inhibition at 200 ug/ml after 24 hrs by disc diffusion method; conditions: read-out: DIZ; summary of the method: as §3
Staphylococcus aureus [18] = experiment: Antibacterial activity against Staphylococcus aureus after 24 hrs by microdilution method; summary of the method: as §2
Bacillus subtilis [19] = experiment: Antibacterial activity against Bacillus subtilis after 24 hrs by microdilution method; summary of the method: as §2
Escherichia coli [20] = experiment: Antibacterial activity against Escherichia coli after 24 hrs by microdilution method; summary of the method: as §2
Klebsiella pneumoniae [21] = experiment: Antibacterial activity against Klebsiella pneumoniae after 24 hrs by microdilution method; summary of the method: as §2
[22] = Antioxidant activity against nitric oxide scavenging activity at 100 uM after 120 mins by spectrophotometric analysis at pH 7.4
Summary of the method: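 Nitric oxide scavenging: test compounds at 100 in dioxane/methanol were incubated at 25 °C for 120 min, with a solvent-only control. At intervals, 0.5 ml samples were mixed with an equal volume of Griess reagent (1% sulfanilamide, 0.1% N-naphthylethylenediamine dihydrochloride, 2% o-phosphoric acid). Absorbance of the azo chromophore was then measured.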

[23] = test system: Radical scavenging activity; experiment: Antioxidant activity against DPPH free radical scavenging activity at 100 uM after 20 mins by spectrophotometric analysis at pH 7.5
Summary of the method: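 DPPH assay: compound solutions at 100 were added to DPPH at 100 in dioxane/methanol and held at ambient temperature for 20 min. Absorbance was read at 517 nm, and the test–control difference was expressed as percent DPPH radical scavenging.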

MIC (Fusarium solani [7]) [µg/mL] | MIC (Curvularia lunata [8]) [µg/mL] | MIC (Aspergillus niger [9]) [µg/mL] | MIC (Staphylococcus aureus [18]) [µg/mL] | SMILES | zone of inhibition at 100 µg/mL (Fusarium solani [1]) [mm] | zone of inhibition at 200 µg/mL (Fusarium solani [2]) [mm] | zone of inhibition at 100 µg/mL (Curvularia lunata [3]) [mm] | zone of inhibition at 200 µg/mL (Curvularia lunata [4]) [mm] | zone of inhibition at 100 µg/mL (Aspergillus niger [5]) [mm] | zone of inhibition at 200 µg/mL (Aspergillus niger [6]) [mm] | zone of inhibition at 100 µg/mL (Staphylococcus aureus [10]) [mm] | zone of inhibition at 200 µg/mL (Staphylococcus aureus [11]) [mm] | zone of inhibition at 100 µg/mL (Bacillus subtilis [12]) [mm] | zone of inhibition at 200 µg/mL (Bacillus subtilis [13]) [mm] | zone of inhibition at 100 µg/mL (Escherichia coli [14]) [mm] | zone of inhibition at 200 µg/mL (Escherichia coli [15]) [mm] | zone of inhibition at 100 µg/mL (Klebsiella pneumoniae [16]) [mm] | zone of inhibition at 200 µg/mL (Klebsiella pneumoniae [17]) [mm] | inhibition [22] [%] | inhibition [23] [%] | other results
 |  |  |  | CCOC(=O)CSC(SCC(=O)OCC)=C(C#N)C#N | 13 | 15 | 12 | 15 | 9 | 12 | 10 | 14 | 12 | 14 | 7 | 9 |  | 8 | 45.8 | 46.3 | 
 |  |  |  | Cc1ccc(-c2nnc(CSC(SCc3nnc(-c4ccc(C)cc4)o3)=C(C#N)C#N)o2)cc1 | 15 | 17 | 13 | 14 | 10 | 11 | 10 | 13 | 10 | 12 |  |  |  | 11 | 54.3 | 52.5 | 
 |  |  |  | Cc1ccc(-c2nnc(CSC(SCc3nnc(-c4ccc(C)cc4)s3)=C(C#N)C#N)s2)cc1 | 23 | 25 | 25 | 26 | 18 | 21 | 19 | 25 | 19 | 24 | 17 | 24 | 18 | 22 | 22.3 | 21.6 | 
50 (≈ 89.4 µM) | 50 (≈ 89.4 µM) | 100 (≈ 179 µM) | 100 (≈ 179 µM) | N#CC(C#N)=C(SCc1nnc(-c2ccc(Cl)cc2)s1)SCc1nnc(-c2ccc(Cl)cc2)s1 | 30 | 32 | 32 | 34 | 26 | 29 | 32 | 35 | 30 | 32 | 25 | 26 | 23 | 25 | 29.4 | 30.2 | MIC (Bacillus subtilis [19]): 50 µg/mL (≈ 89.4 µM); MIC (Escherichia coli [20]): 200 µg/mL (≈ 357 µM); MIC (Klebsiella pneumoniae [21]): 200 µg/mL (≈ 357 µM)
 |  |  |  | N#CC(C#N)=C(SCc1nnc(-c2ccccc2)o1)SCc1nnc(-c2ccccc2)o1 | 18 | 21 | 15 | 17 | 12 | 14 | 12 | 14 | 12 | 16 | 8 | 10 | 9 | 12 | 65.4 | 63.5 | 
100 (≈ 204 µM) | 100 (≈ 204 µM) | 100 (≈ 204 µM) | 200 (≈ 408 µM) | N#CC(C#N)=C(SCc1nnc(-c2ccccc2)s1)SCc1nnc(-c2ccccc2)s1 | 25 | 28 | 26 | 28 | 21 | 24 | 24 | 26 | 23 | 27 | 21 | 24 | 23 | 24 | 25.8 | 26.3 | MIC (Bacillus subtilis [19]): 100 µg/mL (≈ 204 µM); MIC (Escherichia coli [20]): 200 µg/mL (≈ 408 µM); MIC (Klebsiella pneumoniae [21]): 200 µg/mL (≈ 408 µM)
 |  |  |  | O=C1O[C@H]([C@@H](O)CO)C(O)=C1O |  |  |  |  |  |  |  |  |  |  |  |  |  |  | 94.9 | 95.3 | 
 |  |  |  | N#CC(C#N)=C(SCc1nnc(-c2ccc(Cl)cc2)o1)SCc1nnc(-c2ccc(Cl)cc2)o1 | 20 | 22 | 16 | 19 | 14 | 17 | 16 | 20 | 13 | 16 | 8 | 11 | 8 | 12 | 72.5 | 73.7 | 

SMILES | MIC (Fusarium solani [7]) [µg/mL] | MIC (Curvularia lunata [8]) [µg/mL] | MIC (Aspergillus niger [9]) [µg/mL] | MIC (Staphylococcus aureus [18]) [µg/mL] | zone of inhibition at 100 µg/mL (Fusarium solani [1]) [mm] | zone of inhibition at 200 µg/mL (Fusarium solani [2]) [mm] | zone of inhibition at 100 µg/mL (Curvularia lunata [3]) [mm] | zone of inhibition at 200 µg/mL (Curvularia lunata [4]) [mm] | zone of inhibition at 100 µg/mL (Aspergillus niger [5]) [mm] | zone of inhibition at 200 µg/mL (Aspergillus niger [6]) [mm] | zone of inhibition at 100 µg/mL (Staphylococcus aureus [10]) [mm] | zone of inhibition at 200 µg/mL (Staphylococcus aureus [11]) [mm] | zone of inhibition at 100 µg/mL (Bacillus subtilis [12]) [mm] | zone of inhibition at 200 µg/mL (Bacillus subtilis [13]) [mm] | zone of inhibition at 100 µg/mL (Escherichia coli [14]) [mm] | zone of inhibition at 200 µg/mL (Escherichia coli [15]) [mm] | zone of inhibition at 100 µg/mL (Klebsiella pneumoniae [16]) [mm] | zone of inhibition at 200 µg/mL (Klebsiella pneumoniae [17]) [mm] | inhibition [22] [%] | inhibition [23] [%] | other results
CC(=O)N1CCN(c2ccc(OCC3COC(Cn4ccnc4)(c4ccc(Cl)cc4Cl)O3)cc2)CC1 (stereo not given) [KETOCONAZOLE] | 12.5 (≈ 23.5 µM) | 6.25 (≈ 11.8 µM) | 6.25 (≈ 11.8 µM) |  | 38 | 42 | 41 | 44 | 36 | 39 |  |  |  |  |  |  |  |  |  |  | 
O=C(N[C@H](CO)[C@H](O)c1ccc([N+](=O)[O-])cc1)C(Cl)Cl [CHLORAMPHENICOL] |  |  |  | 6.25 (≈ 19.3 µM) |  |  |  |  |  |  | 35 | 39 | 38 | 41 | 40 | 44 | 42 | 45 |  |  | MIC (Bacillus subtilis [19]): 6.25 µg/mL (≈ 19.3 µM); MIC (Escherichia coli [20]): 6.25 µg/mL (≈ 19.3 µM); MIC (Klebsiella pneumoniae [21]): 12.5 µg/mL (≈ 38.7 µM)

Reference: ChEMBL document CHEMBL1759942, “Synthesis and biological activity of 2-(bis((1,3,4-oxadiazolyl/1,3,4-thiadiazolyl)methylthio)methylene)malononitriles” (2011)
